# Paper PMC3850770 (Chemical research in toxicology, 2012)
# T1: P450 2W1 (Homo sapiens, UniProt Q8TAV3)
# T1 sequence (Q8TAV3 23-490): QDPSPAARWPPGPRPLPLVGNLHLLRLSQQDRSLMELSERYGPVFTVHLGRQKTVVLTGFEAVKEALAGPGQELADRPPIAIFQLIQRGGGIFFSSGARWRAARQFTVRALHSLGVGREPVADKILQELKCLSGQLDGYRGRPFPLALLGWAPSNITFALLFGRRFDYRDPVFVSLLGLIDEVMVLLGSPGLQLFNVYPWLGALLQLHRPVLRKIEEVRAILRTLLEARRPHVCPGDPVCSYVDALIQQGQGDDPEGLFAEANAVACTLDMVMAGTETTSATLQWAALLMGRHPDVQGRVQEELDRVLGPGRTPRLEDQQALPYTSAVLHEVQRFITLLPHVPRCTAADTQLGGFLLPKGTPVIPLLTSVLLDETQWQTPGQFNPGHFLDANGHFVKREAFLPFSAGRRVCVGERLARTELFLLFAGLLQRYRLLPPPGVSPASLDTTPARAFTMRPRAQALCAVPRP
# T2: P450 1A1 (Homo sapiens, UniProt P04798)
# T2 sequence (P04798 1-512): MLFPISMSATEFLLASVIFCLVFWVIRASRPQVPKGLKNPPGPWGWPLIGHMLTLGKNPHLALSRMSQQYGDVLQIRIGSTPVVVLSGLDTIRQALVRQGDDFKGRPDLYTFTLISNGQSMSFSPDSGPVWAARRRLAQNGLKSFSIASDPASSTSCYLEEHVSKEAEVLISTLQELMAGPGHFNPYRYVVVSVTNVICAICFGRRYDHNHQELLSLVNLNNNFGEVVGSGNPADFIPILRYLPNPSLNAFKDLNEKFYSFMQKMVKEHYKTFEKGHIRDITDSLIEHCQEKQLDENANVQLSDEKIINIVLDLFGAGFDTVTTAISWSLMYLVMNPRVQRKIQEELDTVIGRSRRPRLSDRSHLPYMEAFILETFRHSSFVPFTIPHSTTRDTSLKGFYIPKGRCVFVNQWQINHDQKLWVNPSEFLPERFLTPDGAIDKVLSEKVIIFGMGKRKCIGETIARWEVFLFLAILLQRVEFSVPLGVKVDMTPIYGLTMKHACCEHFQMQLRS
# T3: P450 2S1 (Homo sapiens, UniProt Q96SQ9)
# T3 sequence (Q96SQ9 1-504): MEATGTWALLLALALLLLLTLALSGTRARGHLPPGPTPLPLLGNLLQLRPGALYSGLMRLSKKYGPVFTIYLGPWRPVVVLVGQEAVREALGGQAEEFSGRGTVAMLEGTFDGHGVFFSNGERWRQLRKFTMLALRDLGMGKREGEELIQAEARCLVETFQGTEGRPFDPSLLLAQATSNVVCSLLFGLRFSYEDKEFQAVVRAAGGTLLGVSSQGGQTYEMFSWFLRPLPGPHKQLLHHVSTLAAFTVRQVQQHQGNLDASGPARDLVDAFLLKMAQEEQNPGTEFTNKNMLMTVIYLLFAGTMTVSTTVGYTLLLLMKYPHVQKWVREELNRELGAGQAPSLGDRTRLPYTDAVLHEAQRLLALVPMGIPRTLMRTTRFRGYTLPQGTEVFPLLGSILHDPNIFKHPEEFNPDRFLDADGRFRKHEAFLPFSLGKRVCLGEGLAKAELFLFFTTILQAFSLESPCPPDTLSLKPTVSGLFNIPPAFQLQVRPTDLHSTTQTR
# B1: P450 1A1 (Homo sapiens) (protein)
# chain: T2 sequence (P04798 1-512)
# Experiments:
# [1] = molecular target: T1, P450 2W1; test: Steady-state kinetics of P450 2W1-catalyzed oxidation; format: in vitro ADME
# How it was run: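 Same P450 and NADPH-generating levels as qualitative incubations, in 0.10 M phosphate, pH 7.4. Substrate 0–200 μM, in duplicate, at 37 °C. With 2W1: 10 min (dimethoxyphenyl substrate) or 15 min (aminophenyl substrate); with 1A1: 15 and 25 min respectively. CH2Cl2 quench, benzothiazole internal standard added, extract quantified by HPLC-UV. Km and kcat from nonlinear regression.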
# [2] = molecular target: T2, P450 1A1; test: Steady-state kinetics of P450 1A1-catalyzed oxidation; format: in vitro ADME; details: oxidation of 5F 203 to form 8a
# [3] = molecular target: T1, P450 2W1; test: Preliminary incubation with P450 2W1, products by HPLC-UV; format: in vitro ADME; details: recombinant human P450 2W1
# How it was run: (§1)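 Recombinant human P450 at 0.3–0.8 μM, either in E. coli membranes or purified and reconstituted with 2-fold excess NADPH-P450 reductase plus 30 μM DLPC. Substrate 100 μM with NADPH-generating system in 0.10 M potassium phosphate, pH 7.4; 37 °C for 30–60 min. Extracted into 2 volumes CH2Cl2, residue taken up in CH3CN. Read by C18 HPLC with photodiode-array UV, acetonitrile/water gradient containing 0.5% formic acid.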
# [4] = molecular target: T3, P450 2S1; test: Preliminary incubation with P450 2S1, products by HPLC-UV; format: in vitro ADME; details: recombinant human P450 2S1
# How it was run: as §1
# [5] = test system: P450 2W1, P450 1A1, or human liver microsomes; test: GSH adduct formation from oxidation products; format: in vitro ADME; details: 5 mM GSH, 100 μM substrate, LC-MS
# How it was run: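 P450 2W1 or 1A1 in E. coli membranes, or human liver microsomes pooled from ten donors, at 0.50 μM with 100 μM substrate, 5 mM GSH and 4 μg mL−1 catalase. Incubated 12–15 h at 37 °C, stopped with 2 volumes CH3CN; supernatant analysed by ESI+ LC-MS.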
# [6] = test system: MCF-7 cells; details: ref [12], [13]; cited from earlier work
# [7] = test system: MDA 468 cells; details: ref [12], [13]; cited from earlier work
# [8] = test system: IGROV-1 cells; details: ref [12], [13]; cited from earlier work
# [9] = test system: colon, lung, and breast cancer cell lines; details: ref [19]; cited from earlier work
# [10] = test system: dGuo; test: dGuo adduct formation with synthetic 10; details: after Ac2O activation, 37 °C under argon 2 h, LC-MS m/z 524
# [11] = Solubility in organic solvents; format: physicochemical; details: in CHCl3 and CH3OH
# [12] = substrate: COc1ccc(-c2nc3cc(F)ccc3s2)cc1OC; test: Steady-state kinetics of P450 1A1-catalyzed oxidation; format: in vitro ADME, human; details: other: P450 1A1, substrate GW 610, product 4c; pH 7.4; 37.0 °C
# [13] = substrate: Cc1cc(-c2nc3cc(F)ccc3s2)ccc1N; test: as above; format: in vitro ADME, human; details: pH 7.4, 37.0 °C
# [14] = other: P450 1A1, substrate 5F 203, product 8a
# [15] = other: P450 1A1, substrate 5F 203, product 8b
molecule,measurement,setting,value
"Cc1cc(-c2nc3cc(F)ccc3s2)ccc1N [5F 203, 2-(4-Amino-3-methylphenyl)-5-fluorobenzothiazole]",kcat,"[1]; P450 2W1, substrate 5F 203, product 8a",0.0158 ± 0.0017 s⁻¹
same,kcat,"[1]; P450 2W1, substrate 5F 203, product 10",0.00933 ± 0.001 s⁻¹
same,Km at 15 min,"[1]; human, pH 7.4, Km, P450 2W1, substrate 5F 203, product 8a",31 ± 11 µM
same,Km at 15 min,"[1]; human, pH 7.4, Km, P450 2W1, substrate 5F 203, product 10",35 ± 12 µM
same,efficiency of P450 1A1 relative to P450 2W1,[2],~ 2 fold
same,product formation on incubation with P450 2W1,[3],Products were formed
same,product formation on incubation with P450 2S1,[4],no products were observed
same,GSH conjugate formation,[5],detected
same,GI50,[6],< 1 nM
same,GI50,[7],< 1 nM
same,GI50,[8],< 1 nM
"c1ccc(-c2nc3ccccc3s2)cc1 [2-phenylbenzothiazole, reference compound]",product formation on incubation with P450 2W1,[3],No products were observed
same,product formation on incubation with P450 2S1,[4],No products were observed
"COc1ccc(-c2nc3cc(F)ccc3s2)cc1OC [GW 610, 5-Fluoro-2-(3,4-dimethoxyphenyl)-benzothiazole]",kcat,"[1]; P450 2W1, substrate GW 610, product 4c",0.0633 ± 0.0067 s⁻¹
same,efficiency of P450 2W1 relative to P450 1A1,[1]; formation of 4c from GW 610,5 fold
same,Km at 10 min,"[1]; human, pH 7.4, Km, P450 2W1, substrate GW 610, product 4c",22 ± 7 µM
same,product formation on incubation with P450 2W1,[3],Products were formed
same,product formation on incubation with P450 2S1,[4],no products were observed
same,GSH conjugate formation,[5],detected
same,GI50,[9],< 0.1 nM
"Cc1cc(-c2nc3cc(F)ccc3s2)ccc1NO [compound 10, 2-(4-Hydroxylamino-3-methylphenyl)-5-fluorobenzothiazole]",dGuo adduct formation,[10],consistent with a dGuo adduct of compound 10
same,solubility,[11],very poor
B1,Km,[12],10 ± 3 µM
same,kcat,[12],0.00617 ± 0.0005 s⁻¹
same,kcat/Km,[12],600 ± 167 M⁻¹ s⁻¹
same,Km,[13]; [14],32 ± 9 µM
same,kcat,[13]; [14],0.0283 ± 0.00333 s⁻¹
same,kcat/Km,[13]; [14],900 ± 333 M⁻¹ s⁻¹
same,Km,[13]; [15],29 ± 8 µM
same,kcat,[13]; [15],0.0517 ± 0.005 s⁻¹
same,kcat/Km,[13]; [15],1830 ± 500 M⁻¹ s⁻¹
